From ChEMBL document CHEMBL4028832, “Design and synthesis of 1,2,3-triazolo-phenanthrene hybrids as cytotoxic agents” (Bioorg Med Chem Lett, 2017)
Blank lines part the entries; values can stand above or below the compound they belong to. Activity calls are given as the source filed them. No cut-off for these calls is given here.

Experiments:
[1] = system: 4T1; test: Cytotoxicity against mouse 4T1 cells after 48 hrs by MTT assay; format: functional, cell-based; details: 4T1, 48 h
How it was run: (§1)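 The human cancer lines and mouse 4T1 breast cells were treated with compound for 48 h and assessed by MTT assay. IC50 is the concentration giving 50% inhibition. 5-Fluorouracil served as the MTT standard.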

[2] = system: HeLa; test: Cytotoxicity against human HeLa cells after 48 hrs by MTT assay; format: functional, cell-based; how it was run: as §1
[3] = system: MDA-MB-231; test: Cytotoxicity against human MDA-MB-231 cells after 48 hrs by MTT assay; format: functional, cell-based; details: MDA-MB-231, 48 h; how it was run: as §1
[4] = system: MDA-MB-453; test: Cytotoxicity against human MDA-MB-453 cells after 48 hrs by MTT assay; format: functional, cell-based; details: MDA-MB-453, 48 h; how it was run: as §1
[5] = system: A549; test: Cytotoxicity against human A549 cells after 48 hrs by MTT assay; format: functional, cell-based; details: A549, 48 h; how it was run: as §1
[6] = system: DU-145; test: Cytotoxicity against human DU145 cells after 48 hrs by MTT assay; format: functional, cell-based; details: DU-145, 48 h; how it was run: as §1
[7] = system: BT-549; test: Cytotoxicity against human BT549 cells after 48 hrs by MTT assay; format: functional, cell-based; details: BT-549, 48 h; how it was run: as §1
[8] = system: HGC-27; test: Cytotoxicity against human HGC27 cells after 48 hrs by MTT assay; format: functional, cell-based; details: HGC-27, 48 h; how it was run: as §1
[9] = system: PC-3; test: Cytotoxicity against human PC3 cells after 48 hrs by MTT assay; format: functional, cell-based; details: PC-3, 48 h; how it was run: as §1
[10] = system: DU-145; test: Induction of apoptosis in human DU145 cells assessed as formation of condensed nuclei at 2 to 8 uM after 24 hrs by DAPI staining based fluorescence microscopic method
[11] = system: DU-145; test: Induction of apoptosis in human DU145 cells assessed as increase in intracellular reactive oxygen species after 6 hrs by DCFDA dye based spectrofluorometeric method; format: functional, cell-based
How it was run: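 Intracellular ROS in DU145 cells was measured by DCFDA fluorescence after 6 h of treatment at several doses. Comparators were N-acetyl cysteine pretreatment before compound and H2O2-treated cells. Values are mean ± SD of three independent experiments.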

[12] = organism: Bos taurus; test: Binding affinity to calf thymus DNA assessed as increase in viscosity at 5 uM by Rolling-ball viscometric method
[13] = system: DU-145; test: Induction of apoptosis in human DU145 cells assessed as cell detachment at 2 to 8 uM after 48 hrs by phase contrast microscopic method; format: functional, cell-based
How it was run: (§2)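 Phase-contrast microscopy of DU145 cells treated at 2, 4 and 8 µM. Images were captured and scored against untreated control for cell detachment and nuclear shrinkage.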

[14] = system: DU-145; test: Cell cycle arrest in human DU145 cells assessed as accumulation at S phase at 2 uM after 24 hrs by propidium iodide staining based FACS analysis (reference value: 7.93%); format: functional
[15] = system: DU-145; test: Induction of apoptosis in human DU145 cells assessed as cell shrinkage at 8 uM after 48 hrs by acridine orange/ethidium bromide staining-based fluorescence microscopic analysis; format: functional
How it was run: (§3)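 Treated DU145 cells were double-stained with acridine orange and ethidium bromide and imaged by fluorescence microscopy. Acridine orange stains intact nuclei green; ethidium bromide stains nuclei of membrane-compromised cells red. Cells were scored for blebbing, chromatin condensation, shrinkage and apoptotic bodies versus control.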

[16] = system: DU-145; test: Induction of apoptosis in human DU145 cells assessed as horse shoe shaped nuclei at 2 to 8 uM after 24 hrs by DAPI staining based fluorescence microscopic method
[17] = system: DU-145; test: Cell cycle arrest in human DU145 cells assessed as increase in accumulation at G0/G1 phase after 24 hrs by propidium iodide staining based FACS analysis; format: functional
[18] = system: DU-145; test: Induction of apoptosis in human DU145 cells assessed as membrane blebbing at 8 uM after 48 hrs by acridine orange/ethidium bromide staining-based fluorescence microscopic analysis; format: functional, cell-based; how it was run: as §3
[19] = system: DU-145; test: Cell cycle arrest in human DU145 cells assessed as accumulation at G0/G1 phase at 1 uM after 24 hrs by propidium iodide staining based FACS analysis (reference value: 64.1%); format: functional
[20] = system: DU-145; test: Cell cycle arrest in human DU145 cells assessed as accumulation at S phase at 4 uM after 24 hrs by propidium iodide staining based FACS analysis (reference value: 7.93%); format: functional
[21] = system: DU-145; test: Cell cycle arrest in human DU145 cells assessed as accumulation at G0/G1 phase at 2 uM after 24 hrs by propidium iodide staining based FACS analysis (reference value: 64.1%); format: functional
[22] = system: DU-145; test: Cell cycle arrest in human DU145 cells assessed as accumulation at G2/M phase at 4 uM after 24 hrs by propidium iodide staining based FACS analysis (reference value: 16.38%); format: functional
[23] = system: DU-145; test: Cell cycle arrest in human DU145 cells assessed as accumulation at S phase at 1 uM after 24 hrs by propidium iodide staining based FACS analysis (reference value: 7.93%); format: functional
[24] = system: DU-145; test: Cell cycle arrest in human DU145 cells assessed as accumulation at G2/M phase at 1 uM after 24 hrs by propidium iodide staining based FACS analysis (reference value: 16.38%); format: functional
[25] = system: DU-145; test: Cell cycle arrest in human DU145 cells assessed as accumulation at G2/M phase at 2 uM after 24 hrs by propidium iodide staining based FACS analysis (reference value: 16.38%); format: functional
[26] = system: DU-145; test: Induction of apoptosis in human DU145 cells assessed as apoptotic body formation at 8 uM after 48 hrs by acridine orange/ethidium bromide staining-based fluorescence microscopic analysis; format: functional, cell-based; how it was run: as §3
[27] = system: DU-145; test: Cell cycle arrest in human DU145 cells assessed as accumulation at S phase at 8 uM after 24 hrs by propidium iodide staining based FACS analysis (reference value: 7.93%); format: functional
[28] = system: DU-145; test: Induction of apoptosis in human DU145 cells assessed as loss of mitochondrial membrane potential after 24 hrs by JC1 staining-based fluorescence microscopic method; format: functional, cell-based
How it was run: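 DU145 cells were treated at 2, 4 and 8 µM for 24 h and stained with JC-1. Orange aggregates mark polarised mitochondria and green monomers mark depolarised ones, imaged by fluorescence. JC-1 aggregate intensity was quantified by spectrofluorometry.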

[29] = system: DU-145; test: Cell cycle arrest in human DU145 cells assessed as accumulation at G0/G1 phase at 4 uM after 24 hrs by propidium iodide staining based FACS analysis (reference value: 64.1%); format: functional
[30] = system: DU-145; test: Cell cycle arrest in human DU145 cells assessed as accumulation at G2/M phase at 8 uM after 24 hrs by propidium iodide staining based FACS analysis (reference value: 16.38%); format: functional
[31] = system: DU-145; test: Induction of apoptosis in human DU145 cells assessed as chromatin condensation at 8 uM after 48 hrs by acridine orange/ethidium bromide staining-based fluorescence microscopic analysis; format: functional, cell-based; how it was run: as §3
[32] = system: DU-145; test: Induction of apoptosis in human DU145 cells assessed as nuclear shrinkage at 2 to 8 uM after 48 hrs by phase contrast microscopic method; format: functional, cell-based; how it was run: as §2
[33] = system: DU-145; test: Cell cycle arrest in human DU145 cells assessed as accumulation at G0/G1 phase at 8 uM after 24 hrs by propidium iodide staining based FACS analysis (reference value: 64.1%); format: functional

Structure (SMILES): COc1cc2cc(Cn3cc(COc4ccc(-c5ccccc5)cc4)nn3)c3cc(OC)c(OC)cc3c2cc1OC
IC50 [1]: 10.8 µM | IC50 [2]: > 20 µM | IC50 [3]: > 20 µM | IC50 [4]: > 20 µM | IC50 [5]: > 20 µM | IC50 [6]: > 20 µM | IC50 [7]: > 20 µM | IC50 [8]: > 20 µM | IC50 [9]: 12.5 µM

Structure (SMILES): COc1cc2cc(Cn3cc(CN4C(=O)c5ccccc5C4=O)nn3)c3cc(OC)c(OC)cc3c2cc1OC
IC50 [1]: 11.3 µM | IC50 [2]: 12.6 µM | IC50 [3]: 11.8 µM | IC50 [4]: > 20 µM | IC50 [5]: > 20 µM | IC50 [6]: 2.6 µM | IC50 [7]: > 20 µM | IC50 [8]: 7.5 µM | IC50 [9]: 7.6 µM

Structure (SMILES): COc1cc2cc(Cn3cc(CN4CCCc5ccccc54)nn3)c3cc(OC)c(OC)cc3c2cc1OC
IC50 [1]: > 20 µM | IC50 [2]: > 20 µM | IC50 [3]: > 20 µM | IC50 [4]: > 20 µM | IC50 [5]: > 20 µM | IC50 [6]: > 20 µM | IC50 [7]: > 20 µM | IC50 [8]: > 20 µM | IC50 [9]: 13.9 µM

Structure (SMILES): COc1cc2cc(Cn3cc(COc4ccccc4OC)nn3)c3cc(OC)c(OC)cc3c2cc1OC
IC50 [1]: > 20 µM | IC50 [2]: 11.2 µM | IC50 [3]: > 20 µM | IC50 [4]: > 20 µM | IC50 [5]: > 20 µM | IC50 [6]: > 20 µM | IC50 [7]: > 20 µM | IC50 [8]: 9.1 µM | IC50 [9]: > 20 µM

Structure (SMILES): COc1cc2cc(Cn3cc(COc4ccc(OCc5ccccc5)cc4)nn3)c3cc(OC)c(OC)cc3c2cc1OC
IC50 [1]: 9.3 µM | IC50 [2]: 21.1 µM | IC50 [3]: > 20 µM | IC50 [4]: > 20 µM | IC50 [5]: > 20 µM | IC50 [6]: > 20 µM | IC50 [7]: 14.3 µM | IC50 [8]: 9.6 µM | IC50 [9]: > 20 µM

Activity [12]: Active
Structure (SMILES): COc1cc2cc(Cn3cc(CN4C(=O)c5cccc6cccc(c56)C4=O)nn3)c3cc(OC)c(OC)cc3c2cc1OC
Activity [10]: Active | IC50 [1]: 4.2 µM | Activity [11]: Dose-dependent effect | IC50 [2]: 2.9 µM | Activity [13]: Active | Activity [14]: 6.37% | IC50 [3]: 4.2 µM | Activity [15]: Active | Activity [16]: Active | Activity [17]: Dose-dependent effect | Activity [18]: Active | IC50 [4]: 5.1 µM | Activity [19]: 71.1% | IC50 [5]: > 20 µM | Activity [20]: 5.37% | IC50 [6]: 1.5 µM | Activity [21]: 73.32% | IC50 [7]: 3.7 µM | Activity [22]: 11.7% | Activity [23]: 4.4% | Activity [24]: 20.46% | Activity [25]: 16.71% | Activity [26]: Active | IC50 [8]: 5.1 µM | Activity [27]: 1.91% | Activity [28]: Dose-dependent effect | Activity [29]: 80.37% | IC50 [9]: 8.5 µM | Activity [30]: 7.64% | Activity [31]: Active | Activity [32]: Active | Activity [33]: 88.62%

Activity [12]: Active
Structure (SMILES): COc1cc2cc(Cn3cc(CN4C(=O)c5ccc(C)cc5C4=O)nn3)c3cc(OC)c(OC)cc3c2cc1OC
IC50 [1]: 10 µM | IC50 [2]: 2.7 µM | IC50 [3]: 4.6 µM | IC50 [4]: 6.5 µM | IC50 [5]: 12.3 µM | IC50 [6]: 1.87 µM | IC50 [7]: 3.9 µM | IC50 [8]: 3.5 µM | IC50 [9]: 7.12 µM

Structure (SMILES): COc1cc2cc(Cn3cc(CCO)nn3)c3cc(OC)c(OC)cc3c2cc1OC
IC50 [1]: > 20 µM | IC50 [2]: 17.2 µM | IC50 [3]: > 20 µM | IC50 [4]: > 20 µM | IC50 [5]: > 20 µM | IC50 [6]: > 20 µM | IC50 [7]: > 20 µM | IC50 [8]: 14.2 µM | IC50 [9]: > 20 µM

Structure (SMILES): COc1cc2cc(Cn3cc(COc4cc(OC)c(OC)c(OC)c4)nn3)c3cc(OC)c(OC)cc3c2cc1OC
IC50 [1]: > 20 µM | IC50 [2]: > 20 µM | IC50 [3]: 19.2 µM | IC50 [4]: > 20 µM | IC50 [5]: > 20 µM | IC50 [6]: > 20 µM | IC50 [7]: > 20 µM | IC50 [8]: 14.8 µM | IC50 [9]: > 20 µM
